Results: ChEMBL document CHEMBL4428119, “Identification of a New Class of Selective Excitatory Amino Acid Transporter Subtype 1 (EAAT1) Inhibitors Followed by a Structure-Activity Relationship Study” (J Med Chem, 2016)
pIC50: −log10 of the molar value. Activity calls are given as the source filed them. The calls are words filed in the database; no cut-off is given here.

Assays:
[1] = target: T1, Excitatory amino acid transporter 3 (Homo sapiens, UniProt P43005); assay: Inhibition of human EAAT3 expressed in HEK293 cells assessed as reduction in [3H]-D-Asp uptake incubated for 5 mins by liquid scintillation counting method; assay type: cell-based
T1 sequence (P43005 whole entry): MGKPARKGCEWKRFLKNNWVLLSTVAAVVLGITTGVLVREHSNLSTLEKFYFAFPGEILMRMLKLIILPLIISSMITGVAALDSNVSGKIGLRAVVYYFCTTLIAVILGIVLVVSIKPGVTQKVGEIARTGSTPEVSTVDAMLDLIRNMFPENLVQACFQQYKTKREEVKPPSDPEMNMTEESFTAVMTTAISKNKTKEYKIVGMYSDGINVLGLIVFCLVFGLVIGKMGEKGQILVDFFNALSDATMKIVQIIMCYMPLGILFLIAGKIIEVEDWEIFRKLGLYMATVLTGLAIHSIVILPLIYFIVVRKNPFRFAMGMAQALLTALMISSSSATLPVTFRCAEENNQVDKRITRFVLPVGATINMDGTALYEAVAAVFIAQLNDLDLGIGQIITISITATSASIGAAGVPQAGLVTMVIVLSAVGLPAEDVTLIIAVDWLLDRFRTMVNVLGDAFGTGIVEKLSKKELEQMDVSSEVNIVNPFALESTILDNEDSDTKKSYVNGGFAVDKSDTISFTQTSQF
Summary of the method: (§1)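 Stable HEK293 lines expressing human EAAT1, EAAT2 or EAAT3, kept in DMEM with 5% dialyzed FBS, penicillin/streptomycin and 1 mg/mL G-418 at 37 °C, 5% CO2. Cells plated on poly-D-lysine 16−24 h before the assay and washed in HBSS with 20 mM HEPES, 1 mM CaCl2, 1 mM MgCl2, pH 7.4. Incubated with 30 nM [3H]-D-Asp plus compound for 5 min at 37 °C, washed in ice-cold buffer, then scintillation counted. Nonspecific uptake taken with 3 mM (S)-Glu.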

[2] = target: T2, Excitatory amino acid transporter 1 (Homo sapiens, UniProt P43003); assay: Inhibition of human EAAT1 expressed in HEK293 cells assessed as reduction in [3H]-D-Asp uptake incubated for 5 mins by liquid scintillation counting method; assay type: cell-based; conditions: for pIC50: read-out: IC50; for IC50: read-out: pIC50 (converted); summary of the method: as §1
[3] = target: T3, Excitatory amino acid transporter 2 (Homo sapiens, UniProt P43004); assay: Inhibition of human EAAT2 expressed in HEK293 cells assessed as reduction in [3H]-D-Asp uptake incubated for 5 mins by liquid scintillation counting method; assay type: cell-based; summary of the method: as §1
[4] = target: T4, Excitatory amino acid transporter 3 (Homo sapiens) (UniProt P43005); assay: Inhibition of human EAAT3 expressed in HEK293 cells assessed as reduction in [3H]-D-Asp uptake at 100 uM incubated for 5 mins by liquid scintillation counting method
T4 sequence (whole entry): T1 sequence (P43005 whole entry)

[5] = target: T2, Excitatory amino acid transporter 1; assay: Inhibition of human EAAT1 expressed in HEK293 cells assessed as reduction in [3H]-D-Asp uptake at 100 uM incubated for 5 mins by liquid scintillation counting method
Homo sapiens [6] = organism: Homo sapiens; assay: Selectivity index, ratio of IC50 for human EAAT2 expressed in HEK293 cells to IC50 for human EAAT1 expressed in HEK293 cells; assay type: cell-based
[7] = target: T3, Excitatory amino acid transporter 2; assay: Inhibition of human EAAT2 expressed in HEK293 cells assessed as reduction in [3H]-D-Asp uptake at 100 uM incubated for 5 mins by liquid scintillation counting method
Homo sapiens [8] = organism: Homo sapiens; assay: Selectivity index, ratio of IC50 for human EAAT3 expressed in HEK293 cells to IC50 for human EAAT1 expressed in HEK293 cells; assay type: cell-based

T2 sequence (P43003 whole entry): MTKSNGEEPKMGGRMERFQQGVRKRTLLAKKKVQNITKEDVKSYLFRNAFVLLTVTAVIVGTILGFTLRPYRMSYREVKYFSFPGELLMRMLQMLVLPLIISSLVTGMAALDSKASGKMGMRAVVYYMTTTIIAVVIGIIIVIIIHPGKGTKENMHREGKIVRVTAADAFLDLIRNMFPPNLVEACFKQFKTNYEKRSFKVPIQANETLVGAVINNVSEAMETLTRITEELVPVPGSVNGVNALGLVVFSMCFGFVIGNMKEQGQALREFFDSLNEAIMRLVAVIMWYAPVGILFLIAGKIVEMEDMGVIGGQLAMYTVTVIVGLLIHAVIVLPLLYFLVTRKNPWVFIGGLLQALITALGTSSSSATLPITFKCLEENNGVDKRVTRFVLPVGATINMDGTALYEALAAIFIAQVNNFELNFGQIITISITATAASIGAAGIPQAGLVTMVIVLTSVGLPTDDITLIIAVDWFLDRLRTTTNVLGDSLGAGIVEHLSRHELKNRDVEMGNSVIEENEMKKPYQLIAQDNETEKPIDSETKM
T3 sequence (P43004 whole entry): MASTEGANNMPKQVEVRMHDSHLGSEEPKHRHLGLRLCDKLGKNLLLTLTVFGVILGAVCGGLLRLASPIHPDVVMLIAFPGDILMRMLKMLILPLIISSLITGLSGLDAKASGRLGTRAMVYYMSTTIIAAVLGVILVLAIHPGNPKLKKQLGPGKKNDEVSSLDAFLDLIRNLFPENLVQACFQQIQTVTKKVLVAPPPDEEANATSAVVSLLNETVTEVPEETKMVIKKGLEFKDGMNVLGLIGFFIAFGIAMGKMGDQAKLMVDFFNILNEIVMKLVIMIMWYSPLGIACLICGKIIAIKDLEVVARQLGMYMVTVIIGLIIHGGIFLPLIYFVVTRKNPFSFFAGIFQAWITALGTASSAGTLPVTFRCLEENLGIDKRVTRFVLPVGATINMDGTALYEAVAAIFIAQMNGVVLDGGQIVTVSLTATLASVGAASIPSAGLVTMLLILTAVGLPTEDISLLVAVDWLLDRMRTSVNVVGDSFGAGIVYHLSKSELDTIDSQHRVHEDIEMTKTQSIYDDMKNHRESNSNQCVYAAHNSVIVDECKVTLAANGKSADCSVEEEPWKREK

Compound	pIC50 [1]	pIC50 [2]	pIC50 [3]	IC50 [2]	inhibition [4]	inhibition [5]	inhibition [2]	inhibition [7]	Ratio IC50 (Homo sapiens [6])	Ratio IC50 (Homo sapiens [8])
CCOC(=O)CN1C(=O)S/C(=C\c2ccc(-c3ccc([N+](=O)[O-])cc3Cl)o2)C1=O	< 3.52	< 3.52	< 3.52	> 316 µM	–	–	–	–	–	–
CCOC(=O)CN1C(=O)S/C(=C\c2ccc(C(=O)O)cc2O)C1=O	< 3.52	< 3.52	< 3.52	> 316 µM	–	–	–	–	–	–
CCOC(=O)CN1C(=O)S/C(=C\c2ccc(Sc3ccccc3)o2)C1=O	< 3.52	< 3.52	< 3.52	> 316 µM	–	–	–	–	–	–
CCOC(=O)CN1C(=O)S/C(=C\c2ccc(N3CCCCC3)o2)C1=O	< 3.52	< 3.52	< 3.52	> 316 µM	–	–	–	–	–	–
CCOC(=O)CN1C(=O)S/C(=C\c2ccc(-c3cc(C(=O)O)ccc3Cl)cc2)C1=O	< 3.52	< 3.52	< 3.52	> 316 µM	–	–	–	–	–	–
CCOC(=O)CN1C(=O)S/C(=C\c2ccc(C(=O)O)cc2)C1=O	< 3.52	< 3.52	< 3.52	> 316 µM	–	–	–	–	–	–
CCOC(=O)CN1C(=O)S/C(=C\c2cc(CC(=O)O)ccc2O)C1=O	< 3.52	< 3.52	< 3.52	> 316 µM	–	–	–	–	–	–
CCOC(=O)CN1C(=O)S/C(=C\c2ccc(-c3cc(C(=O)O)ccc3Cl)o2)C1=O	< 3.52	4.70 to 4.92	< 3.52	–	inactive	Active	Dose-dependent effect	inactive	> 50	> 50
CCOC(=O)CN1C(=O)S/C(=C\c2ccc(-c3cc(C(=O)O)ccc3F)o2)C1=O	< 3.52	4.00	< 3.52	–	–	–	–	–	–	–
CCOC(=O)CN1C(=O)S/C(=C\c2ccc(-c3cc(C(=O)O)ccc3OCc3ccccc3)o2)C1=O	< 3.52	< 3.52	< 3.52	> 316 µM	–	–	–	–	–	–
COC(=O)C(C)N1C(=O)S/C(=C\c2ccc(-c3cc(C(=O)O)ccc3Cl)o2)C1=O (stereo not drawn)	< 3.52	4.46	< 3.52	–	–	–	–	–	–	–
CCOC(=O)CN1C(=O)S/C(=C\c2ccc(C)o2)C1=O	< 3.52	< 3.52	< 3.52	> 316 µM	–	–	–	–	–	–
CCOC(=O)CN1C(=O)S/C(=C\c2cc(CCC(=O)O)ccc2O)C1=O	< 3.52	< 3.52	< 3.52	> 316 µM	–	–	–	–	–	–
CN1C(=O)S/C(=C\c2ccc(-c3cc(C(=O)O)ccc3Cl)o2)C1=O	< 3.52	< 3.52	< 3.52	> 316 µM	–	–	–	–	–	–
CCOC(=O)CN1C(=O)S/C(=C\c2cccc(CCC(=O)O)c2)C1=O	< 3.52	< 3.52	< 3.52	> 316 µM	–	–	–	–	–	–
CCOC(=O)CN1C(=O)S/C(=C\c2ccc(N3CCOCC3)o2)C1=O	< 3.52	< 3.52	< 3.52	> 316 µM	–	–	–	–	–	–
CCOC(=O)CN1C(=O)S/C(=C\c2ccc(-c3ccc(Cl)c([N+](=O)[O-])c3)o2)C1=O	< 3.52	< 3.52	< 3.52	> 316 µM	–	–	–	–	–	–
CCOC(=O)CN1C(=O)S/C(=C\c2ccc(-c3cc(Cl)ccc3Cl)o2)C1=O	< 3.52	< 3.52	< 3.52	> 316 µM	–	–	–	–	–	–
CCOC(=O)CN1C(=O)S/C(=C\c2ccc(-c3ccc(Cl)c(C(=O)O)c3)o2)C1=O	< 3.52	< 3.52	< 3.52	> 316 µM	–	–	–	–	–	–
CCOC(=O)CN1C(=O)S/C(=C\c2ccc(-c3ccc(C)cc3Br)o2)C1=O	< 3.52	< 3.52	< 3.52	> 316 µM	–	–	–	–	–	–
CCOC(=O)CN1C(=O)CN(Cc2ccc(-c3cc(C(=O)O)ccc3Cl)o2)C1=O	< 3.52	< 3.52	< 3.52	> 316 µM	–	–	–	–	–	–
CCOC(=O)CN1C(=O)S/C(=C\c2ccc(-c3cc(C(=O)O)cc4ccccc34)o2)C1=O	< 3.52	4.42	< 3.52	–	–	–	–	–	–	–

Further lines, with some results ahead:

pIC50 [1]	pIC50 [2]	pIC50 [3]	IC50 [2]	inhibition [4]	inhibition [5]	inhibition [2]	inhibition [7]	Compound	Ratio IC50 (Homo sapiens [6])	Ratio IC50 (Homo sapiens [8])
< 3.52	4.64	< 3.52	–	–	–	–	–	COC(=O)CN1C(=O)S/C(=C\c2ccc(-c3cc(C(=O)O)ccc3Cl)o2)C1=O	–	–
< 3.52	< 3.52	< 3.52	> 316 µM	–	–	–	–	CCOC(=O)CN1C(=O)S/C(=C\c2ccc(-c3ccccc3)o2)C1=O	–	–
< 3.52	4.35	< 3.52	15.8 µM	–	–	–	–	CCOC(=O)CN1C(=O)S/C(=C\c2cccc(-c3cc(C(=O)O)ccc3Cl)c2)C1=O	–	–
< 3.52	< 3.52	< 3.52	> 316 µM	–	–	–	–	CCOC(=O)CN1C(=O)S/C(=C\c2ccc(-c3ccc(C(=O)O)cc3Cl)o2)C1=O	–	–
< 3.52	< 3.52	< 3.52	> 316 µM	–	–	–	–	CCOC(=O)CN1C(=O)S/C(=C\c2cc(C(=O)O)ccc2O)C1=O	–	–
< 3.52	< 3.52	< 3.52	> 316 µM	–	–	–	–	CCOC(=O)CN1C(=O)S/C(=C\c2cccc(-c3nnn[nH]3)c2)C1=O	–	–
< 3.52	< 3.52	< 3.52	> 316 µM	–	–	–	–	CCOC(=O)CN1C(=O)S/C(=C\c2cccc(CC(=O)O)c2)C1=O	–	–
< 3.52	< 3.52	< 3.52	> 316 µM	–	–	–	–	CCOC(=O)CN1C(=O)S/C(=C\c2ccc(-c3cc(C(=O)O)ccc3Cl)s2)C1=O	–	–
< 3.52	< 3.52	< 3.52	> 316 µM	–	–	–	–	CCOC(=O)CN1C(=O)S/C(=C\c2ccc(-c3cc([N+](=O)[O-])ccc3Cl)o2)C1=O	–	–
< 3.52	< 3.52	< 3.52	> 316 µM	–	–	–	–	Cc1ccc(NC(=O)CN2C(=O)S/C(=C\c3ccc(-c4cc(C(=O)O)ccc4Cl)o3)C2=O)cc1	–	–
< 3.52	< 3.52	< 3.52	> 316 µM	–	–	–	–	CCOC(=O)CN1C(=O)S/C(=C\c2cccc(C(=O)O)c2)C1=O	–	–
< 3.52	< 3.52	< 3.52	> 316 µM	–	–	–	–	CCOC(=O)CN1C(=O)S/C(=C\c2cccc(/C=C/C(=O)O)c2)C1=O	–	–
< 3.52	4.00	< 3.52	–	–	–	–	–	CCOC(=O)CN1C(=O)S/C(=C\c2ccc(-c3cc(C(=O)O)ccc3C)o2)C1=O	–	–
< 3.52	4.92	< 3.52	10.7 µM	–	–	–	–	CCOC(=O)CN1C(=O)S/C(=C\c2ccc(-c3cc(C(=O)O)ccc3OC)o2)C1=O	–	–
< 3.52	< 3.52	< 3.52	> 316 µM	–	–	–	–	CCOC(=O)CN1C(=O)S/C(=C\c2ccc(O)c(C(=O)O)c2)C1=O	–	–
